pKi: −log10 of the molar value.
Key:
[1] = (§1) Displacement [3H]LY-186,126 from phosphodiesterase 4 of myocardial vesicles; assay type: tissue-based, Canis lupus familiaris, Myocardium
How it was run: (§2)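 Canine ventricular myocardial vesicles (mixed sarcolemmal and SR; stored at –80 °C), about 100 μg protein, incubated 60 min at 25 °C in 50 mM Tris-Cl pH 7.4, 5 mM MgCl2, 0.01% BSA with 10 nM [3H]-LY186126 (79.2 Ci/mmol). Competitors in DMSO were tested at 0.003–100 μM in half-log steps. Samples were filtered on GF/C and washed with cold phosphate. Specific binding is the part displaced by 100 μM indolidan. Run in triplicate; Ki from nonlinear least-squares fits.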

Phosphodiesterase 4 [2] = molecular target: T1, Phosphodiesterase 4 (Homo sapiens, UniProt P27815+Q08499+Q07343+Q08493); assay: Inhibition of sarcoplasmic reticulum Phosphodiesterase 4; assay type: protein assay, Canis lupus familiaris
Phosphodiesterase 4 [3] = molecular target: T1, Phosphodiesterase 4; assay: Binding affinity for sarcoplasmic reticulum phosphodiesterase 4 of canine ventricle; assay type: protein assay, Canis lupus familiaris; settings: target entry is the homologue from another species
Phosphodiesterase 4 [4] = molecular target: T1, Phosphodiesterase 4; assay: Binding affinity for Phosphodiesterase 4 of canine myocardial vesicles; assay type: protein assay, Canis lupus familiaris; settings: target entry is the homologue from another species; how it was run: as §2
Phosphodiesterase 4 [5] = molecular target: T1, Phosphodiesterase 4; assay: as §1; assay type: tissue-based, Canis lupus familiaris, Myocardium; how it was run: as §2

| IC50 (Phosphodiesterase 4 [2]) [nM] | Ki (Phosphodiesterase 4 [5]) [nM] | Compound | other results |
| --- | --- | --- | --- |
| – | – | O=C1CCC(c2ccc3c(c2)CCC(=O)N3)=NN1 | pKi [1]: 8.60 |
| 120 | – | CC1CC(=O)NN=C1c1ccc2c(c1)C(C)(C)C(=O)N2C (centres undefined) | Kd (Phosphodiesterase 4 [3]): 3.9 nM; Kd (Phosphodiesterase 4 [4]): 4.1 nM |
| – | 61400 | CN1N=C(c2ccc3c(c2)CC(=O)N3)CCC1=O | – |
| – | 0.54 | CC1CC(=O)NN=C1c1ccc2c(c1)C(C)(C)C(=O)N2 (centres undefined) | – |
| 760 | – | CN1C(=O)C(C)(C)c2cc(C3=NNC(=O)CC3)ccc21 | – |
| 150 | 5.4 | CC1(C)C(=O)Nc2ccc(C3=NNC(=O)CC3)cc21 [INDOLIDAN] | – |

— ChEMBL document CHEMBL1124692, “Synthesis of a tritium-labeled indolidan analogue and its use as a radioligand for phosphodiesterase-inhibitor cardiotonic binding sites” (J Med Chem, 1989)
